We go through 12 molecules from ChEMBL document CHEMBL1781947, “Structure-activity studies on the nociceptin/orphanin FQ receptor antagonist 1-benzyl-N-{3-[spiroisobenzofuran-1(3H),4'-piperidin-1-yl]propyl} pyrrolidine-2-carboxamide” (Bioorg Med Chem, 2009).

The source made the active and inactive calls.

The target of assay [1] is T1, Nociceptin receptor (Homo sapiens, UniProt P41146). As to the kind of experiment: Displacement of [3H]N/OFQ from human recombinant NOP receptor expressed in CHO cells. The class given is cell-based. The procedure, abridged:
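Membranes from CHO cells expressing human NOP, prepared in 50 mM Tris-HCl, 5 mM Mg2+ pH 7.4. Incubation: 5 µg protein, ~200 pM [3H]N/OFQ, 10 µM peptidase inhibitors (amastatin, bestatin, captopril, phosphoramidon), 0.5% BSA, increasing competitor concentrations, 1 h at room temperature. Nonspecific binding defined with 1 µM unlabeled N/OFQ. Filtration onto 0.5% PEI-soaked GF/B filters; pKi reported.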

For assay [2], the system named is Mus musculus. As to the kind of experiment: Effect on N/OFQ-induced pronociciceptive activity in Swiss albino mouse at 10 mg/kg, ip administered 30 mins before 1 nmol, icv N/OFQ challenge by tail withdrawal latency test. The format is functional, organism-based. Further details: dose 10 mg/kg. The method in brief: (§1)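 Male Swiss albino mice (25–30 g), distal half of the tail dipped in 48 °C water, 20 s cutoff, observer blind to treatment. Test agent 10 mg/kg ip in 2% DMSO/10% encapsin, 30 min before 1 nmol N/OFQ or saline given icv (2 µl) or i.t. (5 µl). Latency read before and 5, 15, 30 and 60 min after injection. Four mice per group, repeated four times (n=16).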

Assay [3] concerns Mus musculus. As to the kind of experiment: Effect on N/OFQ-induced antinociceptive activity in Swiss albino mouse at 10 mg/kg, ip administered 30 mins before 1 nmol, it N/OFQ challenge by tail withdrawal latency test. The format is functional, organism-based. Further details: dose 10 mg/kg. The method in brief:
as §1

For assay [4], the target named is T1, Nociceptin receptor. As to the kind of experiment: Antagonist activity at human recombinant NOP expressed in expressed on CHO cells co-expressing Galphaqi5 chimeric protein assessed as inhibition of NOPN/OFQ-stimulated calcium mobilization. The format is functional, cell-based. The procedure, abridged:
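CHO cells stably co-expressing hNOP and Gαqi5, 40,000 cells/well, loaded 24 h later with Fluo-4 AM 3 µM, probenecid 2.5 mM, pluronic 0.01% for 30 min at 37 °C. Assay buffer HBSS/20 mM HEPES with probenecid and Brilliant Black. Fluorescence read at room temperature. Antagonist inhibition of 10 nM N/OFQ response. pKb derived from IC50 via the Kb equation. Four experiments in duplicate.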
(Calcium assays in cells follow changes in intracellular calcium, usually with a dye or a luminescent sensor.)

For assay [5], the target named is Nociceptin receptor (Mus musculus, UniProt P35377). As to the kind of experiment: Antagonist activity at nociceptin receptor in Swiss mouse vas deferens assessed as inhibition of electrically evoked twitches. The class given is functional, tissue-based. Particulars: read-out: pA2 (converted). The procedure, abridged: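 Vas deferens from male Swiss mice (30–35 g), field-stimulated with supramaximal 1 ms pulses at 0.05 Hz. Twitches recorded isotonically after 60 min equilibration. Cumulative N/OFQ curves run in 0.5 log steps, without or with antagonist pre-incubated 15 min. pA2 from Schild analysis. At least four experiments.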

Assay [6] deals with T1, Nociceptin receptor. As to the kind of experiment: Antagonist activity at human recombinant NOP expressed in CHO cells by [35S]GTPgammaS binding assay. The class given is functional, cell-based. To be noted: read-out: pA2 (converted). The procedure, abridged:
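Membranes from CHO cells stably expressing human NOP, prepared in 50 mM Tris-HCl, 0.2 mM EGTA pH 7.4; 20 µg protein with MgCl2 1 mM, NaCl 100 mM, bacitracin 0.15 mM, peptidase inhibitors, GDP 100 µM, ~150 pM [35S]GTPγS. Antagonist preincubated 15 min at 30 °C, then N/OFQ concentration-response 1 h at 30 °C; filtration without PEI. pA2 from Schild analysis.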
(In general: GTPγS resists hydrolysis and so accumulates on activated G proteins.)

Assay [7] deals with T2, Mu-type opioid receptor (Homo sapiens, UniProt P35372). As to the kind of experiment: Displacement of [3H]DPN from human recombinant mu-type opioid receptor expressed in CHO cell membranes. The class given is cell-based. A general note: Displacement assays read how much labelled ligand stays bound in the presence of the test substance.
Assay [8] has as its target T3, Delta-type opioid receptor (Homo sapiens, UniProt P41143). As to the kind of experiment: Displacement of [3H]DPN from human recombinant delta-type opioid receptor expressed in CHO cell membranes. The method in brief:
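CHO membranes expressing human DOP (25 µg protein) incubated 1 h at room temperature in 50 mM Tris-HCl pH 7.4, 0.5% BSA, ~0.7 nM [3H]diprenorphine with increasing test concentrations. Filtration through PEI-soaked GF/B filters, scintillation counting. Four separate experiments.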

For assay [9], the target named is T4, Kappa-type opioid receptor (Homo sapiens, UniProt P41145). As to the kind of experiment: Displacement of [3H]DPN from human recombinant kappa-type opioid receptor expressed in CHO cell membranes. The class given is cell-based.
In assay [10] the target is T4, Kappa-type opioid receptor. To be noted: CHO.
Assay [11] concerns the target Nociceptin receptor (Rattus norvegicus) (UniProt P35370). Particulars: Sprague-Dawley, Vas deferens.
Assay [12] deals with Nociceptin receptor (Cavia porcellus) (UniProt P47748). To be noted: Albino, Ileum.
For assay [13], the target named is T2, Mu-type opioid receptor. Particulars: CHO.
Assay [14] has as its target T3, Delta-type opioid receptor. Particulars: CHO.
For assay [15], the system named is Mus musculus. As to the kind of experiment: Effect on N/OFQ-induced antinociceptive activity in Swiss albino mouse at 1 mg/kg, ip administered 30 mins before 1 nmol, it N/OFQ challenge by tail withdrawal latency test. The format is functional, organism-based. Further details: dose 1 mg/kg.
In assay [16] the test system is Mus musculus. As to the kind of experiment: Effect on N/OFQ-induced pronociciceptive activity in Swiss albino mouse at 1 mg/kg, ip administered 30 mins before 1 nmol, icv N/OFQ challenge by tail withdrawal latency test. Also noted: dose 1 mg/kg. The format is functional, organism-based.

T1 sequence (P41146 whole entry): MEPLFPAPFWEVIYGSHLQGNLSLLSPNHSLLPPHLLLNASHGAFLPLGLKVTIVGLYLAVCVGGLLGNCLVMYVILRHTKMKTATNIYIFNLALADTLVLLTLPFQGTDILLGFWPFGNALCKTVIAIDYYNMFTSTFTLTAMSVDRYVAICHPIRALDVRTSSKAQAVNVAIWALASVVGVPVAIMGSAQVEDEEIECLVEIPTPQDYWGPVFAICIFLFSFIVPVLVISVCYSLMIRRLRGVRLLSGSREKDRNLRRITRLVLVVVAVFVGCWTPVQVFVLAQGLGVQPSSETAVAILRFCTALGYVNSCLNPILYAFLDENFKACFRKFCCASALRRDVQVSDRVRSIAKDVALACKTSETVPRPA
Chain of Nociceptin receptor (Mus musculus, UniProt P35377) (P35377 whole entry): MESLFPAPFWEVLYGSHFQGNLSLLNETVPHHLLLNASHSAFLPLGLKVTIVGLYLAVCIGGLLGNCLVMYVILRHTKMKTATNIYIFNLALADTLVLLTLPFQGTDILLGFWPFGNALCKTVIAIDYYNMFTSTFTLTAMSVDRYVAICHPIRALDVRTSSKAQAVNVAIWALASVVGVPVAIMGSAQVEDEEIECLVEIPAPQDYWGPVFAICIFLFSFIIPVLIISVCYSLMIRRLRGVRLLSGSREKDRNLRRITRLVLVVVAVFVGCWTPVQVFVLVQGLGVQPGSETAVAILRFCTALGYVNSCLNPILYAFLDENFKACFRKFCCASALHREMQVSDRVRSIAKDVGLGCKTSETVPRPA
T3 sequence (P41143 whole entry): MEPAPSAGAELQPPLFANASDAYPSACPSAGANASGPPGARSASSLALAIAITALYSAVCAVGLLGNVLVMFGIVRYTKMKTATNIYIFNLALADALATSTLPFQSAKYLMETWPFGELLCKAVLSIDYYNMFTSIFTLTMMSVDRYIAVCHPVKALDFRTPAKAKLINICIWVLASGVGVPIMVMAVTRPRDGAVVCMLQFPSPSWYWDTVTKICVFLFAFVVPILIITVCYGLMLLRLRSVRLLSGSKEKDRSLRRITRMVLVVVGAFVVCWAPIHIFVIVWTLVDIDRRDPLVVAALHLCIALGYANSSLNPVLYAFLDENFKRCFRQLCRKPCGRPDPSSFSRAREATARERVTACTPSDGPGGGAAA
T4 sequence (P41145 whole entry): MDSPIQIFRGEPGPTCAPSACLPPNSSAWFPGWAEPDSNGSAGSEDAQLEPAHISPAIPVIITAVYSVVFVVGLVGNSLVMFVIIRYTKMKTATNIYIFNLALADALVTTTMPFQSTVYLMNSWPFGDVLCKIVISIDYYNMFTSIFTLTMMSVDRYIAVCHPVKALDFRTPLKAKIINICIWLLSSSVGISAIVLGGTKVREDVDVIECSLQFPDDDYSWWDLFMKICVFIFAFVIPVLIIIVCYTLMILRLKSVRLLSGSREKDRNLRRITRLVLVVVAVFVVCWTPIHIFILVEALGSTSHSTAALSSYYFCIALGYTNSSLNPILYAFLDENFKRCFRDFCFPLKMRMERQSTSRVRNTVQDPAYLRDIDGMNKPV
T2 sequence (P35372 whole entry): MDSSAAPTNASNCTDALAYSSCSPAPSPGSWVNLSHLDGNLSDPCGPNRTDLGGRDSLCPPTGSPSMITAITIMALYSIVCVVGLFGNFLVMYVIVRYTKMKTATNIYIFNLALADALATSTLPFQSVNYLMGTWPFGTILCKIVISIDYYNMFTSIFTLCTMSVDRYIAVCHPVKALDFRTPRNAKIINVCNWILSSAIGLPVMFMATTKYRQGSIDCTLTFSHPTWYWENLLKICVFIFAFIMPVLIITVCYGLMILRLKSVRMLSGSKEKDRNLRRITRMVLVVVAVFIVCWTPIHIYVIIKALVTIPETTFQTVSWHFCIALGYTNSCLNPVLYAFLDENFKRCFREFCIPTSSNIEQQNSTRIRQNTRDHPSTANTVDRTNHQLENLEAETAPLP
Chain of Nociceptin receptor (Rattus norvegicus) (P35370 whole entry): as the sequence (P35377 whole entry) above, with F9Y, A335S counted along it
Chain of Nociceptin receptor (Cavia porcellus) (P47748 whole entry): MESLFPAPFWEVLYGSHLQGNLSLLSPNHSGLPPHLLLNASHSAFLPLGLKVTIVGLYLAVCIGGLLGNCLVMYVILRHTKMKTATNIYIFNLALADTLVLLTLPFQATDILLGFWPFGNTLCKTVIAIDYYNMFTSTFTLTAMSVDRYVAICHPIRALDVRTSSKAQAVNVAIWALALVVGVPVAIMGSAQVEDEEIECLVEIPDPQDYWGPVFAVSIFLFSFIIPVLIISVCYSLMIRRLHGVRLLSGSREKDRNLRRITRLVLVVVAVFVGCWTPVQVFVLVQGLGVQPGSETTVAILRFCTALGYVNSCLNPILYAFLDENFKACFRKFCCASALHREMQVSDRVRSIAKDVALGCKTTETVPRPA

A word on the Ki: it is a measure of affinity in units of concentration, obtained from inhibition or displacement. In the case of `c1ccc(CN2CCC[C@@H]2CNCCCN2CCC3(CC2)OCc2ccccc23)cc1`, on Nociceptin receptor [1], the Ki is 49 nM.
Take `O=C(OCCCN1CCC2(CC1)OCc1ccccc12)[C@H]1CCCN1Cc1ccccc1`: the Ki at Nociceptin receptor [1] is 107 nM.
With `CN(CCCN1CCC2(CC1)OCc1ccccc12)C(=O)[C@H]1CCCN1Cc1ccccc1`, on Nociceptin receptor [1], the Ki is 1150 nM.
Same read-out and setting: the value for `O=C(NCCCN1CCC(c2c(Cl)cccc2Cl)CC1)[C@@H]1CCCN1Cc1ccccc1` was 83.2 nM.
A word on the pKb: it is the negative decadic logarithm of the Kb, by convention in mol/L. With `O=C(NCCCN1CCC2(CC1)OCc1ccccc12)[C@H]1CCCN1Cc1ccccc1`, the outcome in the assay with Mus musculus [2] and with Mus musculus [3] was Active. Moreover, the inhibition constant Ki on Nociceptin receptor [1] is 0.24 nM. For the same molecule, the pKb at Nociceptin receptor [4] is 9.03. For the same molecule, the Kb at Nociceptin receptor [5] is 5.75 nM.
On to `O=C(NCCCN1CCC(c2c(Cl)cccc2Cl)CC1)[C@H]1CCCN1Cc1ccccc1`, for which the outcome with Mus musculus [2] and in the assay with Mus musculus [3] was inactive. For the same molecule, the Ki at Nociceptin receptor [1] was 0.724 nM; on Mu-type opioid receptor [7], 191 nM; in [8], more than 1000 nM; in [9], 316 nM. The Kb was 0.123 nM at Nociceptin receptor [6] and 10 nM at Nociceptin receptor [5]. The pKb on Nociceptin receptor [4] was 8.47; in [10], less than 6; in [11], 8.06; in assay [12], 8.84; on Mu-type opioid receptor [13], 6.11; in assay [14], less than 6.
On to `O=C(CNCc1ccccc1)NCCCN1CCC2(CC1)OCc1ccccc12`, for which the inhibitory constant (Ki) on Nociceptin receptor [1] was 60.3 nM.
On the same count and under the same terms, the value for `N[C@H](Cc1ccccc1)C(=O)NCCCN1CCC2(CC1)OCc1ccccc12` was 58.9 nM; that for `N[C@@H](Cc1ccccc1)C(=O)NCCCN1CCC2(CC1)OCc1ccccc12` was 58.9 nM; that for `c1ccc(CN2CCC[C@@H]2COCCCN2CCC3(CC2)OCc2ccccc23)cc1` was 158 nM.
With `C(=C[C@H]1CCCN1Cc1ccccc1)CCCN1CCC2(CC1)NCc1ccccc12`, the Ki at Nociceptin receptor [1] is more than 10000 nM.
As for `Cc1cccc2c1CC[C@H](CN1CCC(c3c(Cl)cccc3Cl)CC1)C[C@@H]2O`, the result with Mus musculus [15] and in the assay on Mus musculus [16] was Active.
